Screening results as filed in PubChem.
Diaph act CS – activates diaphorase or chemically reduces, flagging diaphorase assay artifacts. Diaphorase/resazurin coupled assay, resorufin fluorescence, 16 min; hits give high values; 1 = vehicle wells, 0 = NADH-free wells. activation factor at 20 µM. 190,000 compounds, 0.005% hits. AID 1229;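 active = diaphorase activity raised at least twofold by the compound at 20 µM; inactive = activation factor below 2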
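Test system: Clostridium kluyveri diaphorase, purified enzyme. Buffer or medium: 50 mM HEPES pH 7.4 buffer plus MgCl2 and Tween 20. Also added: 0.114 mM NADH and 0.1 mM resazurin, final amounts. Dosing: compound 20 µM once, DMSO 1%. Schedule: 16 min enzyme reaction, ambient temperature. Detection: fluorescence of resorufin, 544 nm excitation, 590 nm emission.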
Cl transport mod – KCC2 (human) Cl- transport modulation; 190,000 compounds, 2.2% hits; KCC2 cells, thallium flux FluoZin-2 fluorescence; B-score of Tl+ flux slope (higher = more flux/activation; lower = inhibition) at 10 µM;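 active = thallium flux slope and its plate-corrected score both differing from the plate sample mean at a set confidence after two filtering rounds, in either direction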;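 also: slope of fluorescence scaled to starting intensity during 10 to 20 s after thallium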
ROMK mod – modulators of human ROMK potassium channel | AID 1918 | Tet-inducible ROMK, thallium flux fluorescence; actives lie on both sides | B-score at 10 µM | 130,000 compounds, 2% hits;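 active = signal ratio slope over the read window, or its plate-corrected B-score, at least 3 SD from the plate mean, either direction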;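 also: B-score of the F/F0 ratio slope over 7 to 12 s after thallium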
Target sequence (P48048 whole entry, looked up): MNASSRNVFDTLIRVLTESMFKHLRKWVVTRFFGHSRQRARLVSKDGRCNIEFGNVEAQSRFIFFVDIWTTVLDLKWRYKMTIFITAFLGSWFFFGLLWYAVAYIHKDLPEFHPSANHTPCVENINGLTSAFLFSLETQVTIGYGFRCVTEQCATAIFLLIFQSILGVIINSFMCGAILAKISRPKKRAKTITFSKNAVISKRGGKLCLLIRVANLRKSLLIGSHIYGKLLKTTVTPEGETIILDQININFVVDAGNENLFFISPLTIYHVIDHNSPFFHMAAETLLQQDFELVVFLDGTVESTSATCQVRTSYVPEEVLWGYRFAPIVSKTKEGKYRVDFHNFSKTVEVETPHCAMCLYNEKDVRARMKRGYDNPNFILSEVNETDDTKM
Lmaj promast – Leishmania major promastigote growth inhibition. Leishmania major promastigotes, resazurin fluorescence viability. inhibition, % at 10 µM. 200,000 compounds, 9% hits; in the data active = inhibition above about 50%;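 also: promastigotes grown with compound for 44 hours at 28 °C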
WT yeast gro inh – growth inhibition of WT yeast, mitochondrial fusion screen | mitochondrial fusion phenotypic screen, WT strain | inhibition, % at 10 µM | 190,000 compounds, 2.1% hits | AID 1362; in the data active = inhibition above about 58%; tested in S. cerevisiae
Diaphorase inh – diaphorase inhibition or chemical oxidation counter-screen; diaphorase resazurin-to-resorufin fluorescence, NADH, 16 min; bacterial (C. kluyveri) enzyme, not human; inhibition, % at 20 µM; 190,000 compounds, 0.69% hits; AID 1217;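 active = primary screen inhibition at 20 µM above a set limit, cut at about 50% in these data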
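Benchmarks: positive control wells lacking NADH, neutral wells with DMSO only. System: bacterial diaphorase enzyme (C. kluyveri). Input: 0.14 U/mL diaphorase, enzyme working solution. Detection: resorufin fluorescence, excitation 544 nm, emission 590 nm. Times: 16-min room-temperature incubation before reading.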
ROMK hit retest – retested hit modulating human ROMK potassium channel; shares compounds with ROMK mod; normalized thallium flux (F/F0 slope) at 10 µM; 3,000 compounds, 54% hits; ROMK thallium flux, fluorescence ratio; hits give low values; AID 1917;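 active = Flux at 10 µM at least 3 SD below or above vehicle control mean in one or both replicates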
Each line names hits and unclear results; the compound was inactive in the other large screens (follow-up assays come after a bar, where shown). Compounds with a hit are over-represented: about 12% of the library has one in this group of screens.

Cc1c(/C=N/NC(=O)C(NC(=O)c2ccc3c(c2)OCO3)C(C)C)c2ccccc2n1C (stereo not given)	ROMK mod 1.6 | ROMK hit retest inactive
CCOc1cccc2sc(N(CCCN(C)C)C(=O)Cc3ccccc3)nc12	ROMK mod -3.17 | ROMK hit retest 0.0568
Cc1cc(Cl)c(S(=O)(=O)N2CCN(c3ccc(F)cc3)CC2)cc1OCC(=O)NC1CCCCC1	ROMK mod -4.3 | ROMK hit retest 0.063
COCCCN=C1NN=C(c2cc(C)n(Cc3ccco3)c2C)CS1	ROMK mod 1.3, Lmaj promast 95 | ROMK hit retest inactive
CCOC(=O)/C(=C\c1cccnc1)C(=O)c1cc(C(C)=O)c(Nc2ccccc2)s1	ROMK mod -2.99, Lmaj promast 100.2, WT yeast gro inh 83.6 | ROMK hit retest 0.0505
O=c1c2ccccc2nc(/C=C/c2ccc([N+](=O)[O-])o2)n1CCCO	ROMK mod -3.1, Lmaj promast 101, WT yeast gro inh 65 (no result: Cl transport mod) | ROMK hit retest 0.052
Cc1ccc(NC(=O)C(=O)Nc2ccc(C)cn2)nc1	none
Cc1ccccc1N1C(=S)NC2c3ccccc3OC1(C)C2C(=O)N(C)C (stereo not given)	ROMK mod -6.8 | ROMK hit retest 0.055
O=C(Cn1c(C(=O)NCc2ccco2)cc2sccc21)c1ccccc1	none (no result: ROMK mod) | ROMK hit retest inactive
CC(C)C(C)(C#N)NC(=O)CSc1nnc(C(F)(F)F)n1C (stereo not given)	none (no result: ROMK mod)
Cc1ccc(SCCC(=O)OCC(=O)NCC2CCCCC2)cc1	ROMK mod 3 | ROMK hit retest inactive
Cc1ccc(/C=C2\SC(N3CCCC3)=NC2=O)cc1	none
COc1cccc(/C=N/n2c(SC)nnc2-c2ccccc2)c1O	ROMK mod 3.6 (no result: Cl transport mod) | ROMK hit retest inactive
O=C(CCC1N=C2c3ccccc3N=C(SCc3ccccc3Cl)N2C1=O)NCc1ccco1 (stereo not given)	none (no result: ROMK mod)
CSc1nnc(C(C)(C)C)c(=O)n1/N=C/c1ccc(Cl)cc1	none (no result: Diaph act CS, ROMK mod, Lmaj promast, WT yeast gro inh, Diaphorase inh)
C/C(=N\O)c1ccc2[nH]ccc2c1	none
O=C(NC1CCCCC1)C(c1ccncc1)N(C(=O)Cc1cccs1)c1ccccc1 (stereo not given)	none (no result: Diaph act CS, Cl transport mod, Diaphorase inh)
CCOC(=O)c1oc2cccc(O)c2c1C	none (no result: Cl transport mod)
Cc1cc(N)n(-c2ncnc3scc(-c4ccccc4)c23)n1	ROMK mod 1.6 | ROMK hit retest inactive
c1ccc2c(N3CCCCCC3)nc(-c3ccncc3)nc2c1	ROMK mod -2.8, Lmaj promast 87 | ROMK hit retest inconclusive
CCc1cccc(CC)c1NC(=O)CSc1nnc(CCC(=O)O)c(=O)[nH]1	none
CCCc1nnc(SCC(=O)N2C(C)CCCC2C)n1CC1CCCO1 (stereo not given)	none
COc1cc(CC(NC(C)=O)C(=O)NC2CCN(c3c4c(nc5ncnn35)CCC4)CC2)cc(OC)c1 (stereo not given)	none (no result: Diaph act CS, Cl transport mod, Diaphorase inh)
COC(=O)N1C/C=C\C(c2ccc(OC)cc2)N(Cc2ccc(F)cc2)C(=O)C1 (stereo not given)	none (no result: Diaph act CS, ROMK mod, Lmaj promast, WT yeast gro inh, Diaphorase inh)
CCOC(=O)C(NC(=O)NCc1ccc(OC)cc1)(OCC)C(F)(F)F (stereo not given)	none
Cc1cc(C2=NNC(=NC3CC3)SC2)c(C)n1Cc1ccco1	none (no result: ROMK mod)
COc1ccc(N(CC(=O)NN=C2CCCC2)S(=O)(=O)c2ccccc2)cc1	ROMK mod 1.8 | ROMK hit retest inactive
CCOc1ccc(-n2c(C)cc(/C=N/NC(=O)C(N)=O)c2C)cc1	none
O=C(c1cnsn1)N1CCN(c2ccccn2)CC1	ROMK mod 1.65 (no result: Cl transport mod) | ROMK hit retest inactive
OC(c1cccs1)(c1cccs1)C1C[N+]2(CF)CCC1CC2 (stereo not given)	none (no result: Cl transport mod, ROMK mod)
COCCNC(=O)CSc1nc2ccccc2c(=O)n1CCC(=O)N1CCN(c2ccccc2)CC1	none
CCOCCCNC(=O)CCSc1ccc(C)cc1	none
Cc1cnnn1-c1ccc([N+](=O)[O-])cc1	ROMK mod -3.24 | ROMK hit retest inactive
O=C(c1ccc2c(c1)N(Cc1ccccc1)C(=O)c1ccccc1S2)N1CCCC1	none (no result: ROMK mod) | ROMK hit retest 0.061
CC(C)NC(=O)C1(O)c2ccccc2NC(=O)N1c1ccc(Cl)c(Cl)c1 (stereo not given)	none (no result: ROMK mod) | ROMK hit retest inconclusive
CCOC(=O)c1ccc(-n2c(O)c(/C=N/NC(=O)C3COc4ccccc4O3)c3ccccc3c2=O)cc1 (stereo not given)	none (no result: ROMK mod) | ROMK hit retest 0.046
O=C(N/N=C/c1cccc([N+](=O)[O-])c1)C1CC1c1ccccc1 (stereo not given)	none
COc1cc2c(cc1OC)C(C1C(=O)CCCC1=O)N(C(=O)CCl)CC2 (stereo not given)	none
CC(C)c1ccc(-n2c(-c3ccccc3)c[n+]3c2CCc2ccccc2-3)cc1	ROMK mod -6, Lmaj promast 100 | ROMK hit retest 0.041
N#Cc1sc2nc3c(cc2c1N)CCCC3	none | ROMK hit retest 0.1
O=C(O)C1CCN(c2ccccc2[N+](=O)[O-])CC1	none
CCOC(=O)c1c(CSC(=N)N)n(-c2ccc(Br)cc2)c2cc(Br)c(OC(C)=O)cc12	ROMK mod -5.2, Lmaj promast 88 | ROMK hit retest 0.045
O=C(N/N=C/c1c[nH]c2ccccc12)C1CC1c1ccccc1 (stereo not given)	none (no result: ROMK mod)
Cc1onc(-c2ccccc2)c1C(=O)Nc1nc2c(s1)CCCC2	none
S=C(NCCc1ccccc1)N1CCN(C23CC4CC(CC(C4)C2)C3)CC1	ROMK mod -7.9 | ROMK hit retest inconclusive
Cc1cccc(N2C(=O)CC(N3CCN(Cc4ccc(Cl)cc4)CC3)C2=O)c1 (stereo not given)	none | ROMK hit retest inconclusive
O=C(NC1(C(F)(F)F)OCCO1)c1ccc(F)cc1	none
Brc1ccc2c(c1)CNc1c(ncnc1N1CCOCC1)O2	none (no result: ROMK mod) | ROMK hit retest inactive
Cc1ccc(NC(=O)CSc2nnc(C3CC3)n2N)cc1S(=O)(=O)N1CCOCC1	none
Cc1ccccc1N1CN(Cc2ccco2)CNC1=S	none (no result: ROMK mod)
CCOC(=O)c1cc(-c2ccccc2)n(CC(=O)Nc2cccc(OC)c2)c1C	ROMK mod -4.8 | ROMK hit retest inactive
CCOC(=O)c1c(C)nc2c(c1-c1ccccc1)C(=O)c1ccccc1-2	none (no result: Cl transport mod, ROMK mod)
S=C(NCCc1ccccc1)N1CCN(C(c2ccccc2)c2ccccc2)CC1	none
O=C(NC1=NCCS1)NC12CC3CC(CC(C3)C1)C2	none (no result: ROMK mod) | ROMK hit retest 0.066
